Data taken from ChEMBL document CHEMBL2321690, “New betulinic acid derivatives for bevirimat-resistant human immunodeficiency virus type-1” (J Med Chem, 2013).

Assays:
MT4 = assay: Cytotoxicity against human MT4 cells for 4 days; type: cell-based; settings: mt4, 96 h
Summary of the method: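 MT4 cells cultured with various compound concentrations for 4 days. Viability read by a CytoTox-Glo luminescent cytotoxicity assay. CC50 is the concentration reducing viable cells by 50%.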

[1] = tested on: Human immunodeficiency virus 1; assay: Antiviral activity against 0.001 MOI bevirimat-resistant Human immunodeficiency virus 1 NL4-3 harboring gag V370A mutant infected in human MT4 cells assessed as inhibition of viral replication measured 4 days post infection by ELISA; type: functional, organism-based; settings: Human immunodeficiency virus 1, NL4-3, MT4, 96 h
Summary of the method: (§1)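 Mutations introduced into pNL4-3 by site-directed mutagenesis. MT4 cells infected with wild-type NL4-3 or resistant variant at 0.001 TCID50/cell in presence of graded compound concentrations. Supernatant p24 measured by ELISA on day 4 post-infection. IC50 is the concentration reducing p24 by 50%, reported as mean ± SD with the number of tests given per value.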

[2] = tested on: Human immunodeficiency virus 1; assay: Antiviral activity against 0.001 MOI wild type Human immunodeficiency virus 1 NL4-3 infected in human MT4 cells assessed as inhibition of viral replication measured 4 days post infection by ELISA; type: functional, organism-based; settings: Human immunodeficiency virus 1, NL4-3, MT4, 96 h; summary of the method: as §1

SMILES	CC50 (MT4)	IC50 [1]	IC50 [2]
C=C(C)[C@@H]1CC[C@]2(C(=O)NCCCCCCCNC(=O)[C@H](CCC(N)=O)NC(=O)OC(C)(C)C)CC[C@]3(C)[C@H](CC[C@@H]4[C@@]5(C)CC[C@H](OC(=O)CC(C)(C)C(=O)O)C(C)(C)[C@@H]5CC[C@]43C)[C@@H]12	> 10000 nM	2600 nM	10 nM
C=C(C)[C@@H]1CC[C@]2(C(=O)N3CCN(CCCCC(=O)O)CC3)CC[C@]3(C)[C@H](CC[C@@H]4[C@@]5(C)CC[C@H](OC(=O)CC(C)(C)C(=O)O)C(C)(C)[C@@H]5CC[C@]43C)[C@@H]12	> 10000 nM	> 3300 nM	6 nM
C=C(C)[C@@H]1CC[C@]2(C(=O)NCCCCCCCCC(=O)N(C)CC#N)CC[C@]3(C)[C@H](CC[C@@H]4[C@@]5(C)CC[C@H](OC(=O)CC(C)(C)C(=O)O)C(C)(C)[C@@H]5CC[C@]43C)[C@@H]12	> 10000 nM	2080 nM	40 nM
C=C(C)[C@@H]1CC[C@]2(C(=O)NCCCCCCCCNC(=O)[C@H](CCC#N)NC(=O)OC(C)(C)C)CC[C@]3(C)[C@H](CC[C@@H]4[C@@]5(C)CC[C@H](OC(=O)CC(C)(C)C(=O)O)C(C)(C)[C@@H]5CC[C@]43C)[C@@H]12	> 10000 nM	330 nM	30 nM
C=C(C)[C@@H]1CC[C@]2(C(=O)NCCCCCCCNC(=O)[C@H](C)NC(=O)OC(C)(C)C)CC[C@]3(C)[C@H](CC[C@@H]4[C@@]5(C)CC[C@H](OC(=O)CC(C)(C)C(=O)O)C(C)(C)[C@@H]5CC[C@]43C)[C@@H]12	7900 nM	370 nM	10 nM
C=C(C)[C@@H]1CC[C@]2(C(=O)NCCCCCCCCC(=O)NCC(=O)OC)CC[C@]3(C)[C@H](CC[C@@H]4[C@@]5(C)CC[C@H](OC(=O)CC(C)(C)C(=O)O)C(C)(C)[C@@H]5CC[C@]43C)[C@@H]12	> 10000 nM	1510 nM	10 nM
C=C(C)[C@@H]1CC[C@]2(C(=O)NCCCCCCCCC(=O)N[C@@H](CCC(=O)OC)C(=O)OC)CC[C@]3(C)[C@H](CC[C@@H]4[C@@]5(C)CC[C@H](OC(=O)CC(C)(C)C(=O)O)C(C)(C)[C@@H]5CC[C@]43C)[C@@H]12	> 10000 nM	2160 nM	180 nM
C=C(C)[C@@H]1CC[C@]2(C(=O)NCCCCCCCCNC(=O)[C@@H]3CCCN3C(=O)OC(C)(C)C)CC[C@]3(C)[C@H](CC[C@@H]4[C@@]5(C)CC[C@H](OC(=O)CC(C)(C)C(=O)O)C(C)(C)[C@@H]5CC[C@]43C)[C@@H]12	> 10000 nM	950 nM	40 nM
C=C(C)[C@@H]1CC[C@]2(C(=O)NCCCCCCCCNC(=O)[C@H](CCC(N)=O)NC(=O)OC(C)(C)C)CC[C@]3(C)[C@H](CC[C@@H]4[C@@]5(C)CC[C@H](OC(=O)CC(C)(C)C(=O)O)C(C)(C)[C@@H]5CC[C@]43C)[C@@H]12	> 10000 nM	360 nM	30 nM
C=C(C)[C@@H]1CC[C@]2(C(=O)NCCCCCCCC(=O)N[C@@H](CCC(N)=O)C(=O)OC)CC[C@]3(C)[C@H](CC[C@@H]4[C@@]5(C)CC[C@H](OC(=O)CC(C)(C)C(=O)O)C(C)(C)[C@@H]5CC[C@]43C)[C@@H]12	> 10000 nM	> 5000 nM	50 nM
C=C(C)[C@@H]1CC[C@]2(C(=O)NCCCCCCCCC(=O)N[C@@H](Cc3ccccc3)C(=O)OC)CC[C@]3(C)[C@H](CC[C@@H]4[C@@]5(C)CC[C@H](OC(=O)CC(C)(C)C(=O)O)C(C)(C)[C@@H]5CC[C@]43C)[C@@H]12	> 10000 nM	1290 nM	70 nM
C=C(C)[C@@H]1CC[C@]2(C(=O)NCCCCCCC(=O)N[C@@H](CCC(N)=O)C(=O)OC)CC[C@]3(C)[C@H](CC[C@@H]4[C@@]5(C)CC[C@H](OC(=O)CC(C)(C)C(=O)O)C(C)(C)[C@@H]5CC[C@]43C)[C@@H]12	> 10000 nM	2460 nM	50 nM
C=C(C)[C@@H]1CC[C@]2(C(=O)NCCCCCCCCCC(=O)N[C@@H](CCC(N)=O)C(=O)OC)CC[C@]3(C)[C@H](CC[C@@H]4[C@@]5(C)CC[C@H](OC(=O)CC(C)(C)C(=O)O)C(C)(C)[C@@H]5CC[C@]43C)[C@@H]12	> 10000 nM	700 nM	100 nM
C=C(C)[C@@H]1CC[C@]2(C(=O)NCCCCCCCCC(=O)NCC#N)CC[C@]3(C)[C@H](CC[C@@H]4[C@@]5(C)CC[C@H](OC(=O)CC(C)(C)C(=O)O)C(C)(C)[C@@H]5CC[C@]43C)[C@@H]12	6490 nM	460 nM	30 nM
C=C(C)[C@@H]1CC[C@]2(C(=O)NCCCCCCCCC(=O)NCC(=O)O)CC[C@]3(C)[C@H](CC[C@@H]4[C@@]5(C)CC[C@H](OC(=O)CC(C)(C)C(=O)O)C(C)(C)[C@@H]5CC[C@]43C)[C@@H]12	> 10000 nM	480 nM	40 nM
C=C(C)[C@@H]1CC[C@]2(C(=O)NCCCCCCCCC(=O)N3CCC[C@H]3C(=O)OC)CC[C@]3(C)[C@H](CC[C@@H]4[C@@]5(C)CC[C@H](OC(=O)CC(C)(C)C(=O)O)C(C)(C)[C@@H]5CC[C@]43C)[C@@H]12	> 10000 nM	880 nM	100 nM
C=C(C)[C@@H]1CC[C@]2(C(=O)NCCCCCCCCNC(=O)[C@H](C)NC(=O)OC(C)(C)C)CC[C@]3(C)[C@H](CC[C@@H]4[C@@]5(C)CC[C@H](OC(=O)CC(C)(C)C(=O)O)C(C)(C)[C@@H]5CC[C@]43C)[C@@H]12	> 10000 nM	920 nM	20 nM
C=C(C)[C@@H]1CC[C@]2(C(=O)NCCCCCCCCCNC(=O)[C@H](C)NC(=O)OC(C)(C)C)CC[C@]3(C)[C@H](CC[C@@H]4[C@@]5(C)CC[C@H](OC(=O)CC(C)(C)C(=O)O)C(C)(C)[C@@H]5CC[C@]43C)[C@@H]12	> 10000 nM	1580 nM	50 nM
C=C(C)[C@@H]1CC[C@]2(C(=O)NCCCCCCCCCNC(=O)CNC(=O)OC(C)(C)C)CC[C@]3(C)[C@H](CC[C@@H]4[C@@]5(C)CC[C@H](OC(=O)CC(C)(C)C(=O)O)C(C)(C)[C@@H]5CC[C@]43C)[C@@H]12	> 10000 nM	1040 nM	20 nM
C=C(C)[C@@H]1CC[C@]2(C(=O)NCCCCCCCCC(=O)N[C@@H](CCC(N)=O)C(=O)OCc3ccccc3)CC[C@]3(C)[C@H](CC[C@@H]4[C@@]5(C)CC[C@H](OC(=O)CC(C)(C)C(=O)O)C(C)(C)[C@@H]5CC[C@]43C)[C@@H]12	> 10000 nM	2540 nM	40 nM
C=C(C)[C@@H]1CC[C@]2(C(=O)NCCCCCCCCC(=O)N[C@@H](C)C(=O)OC)CC[C@]3(C)[C@H](CC[C@@H]4[C@@]5(C)CC[C@H](OC(=O)CC(C)(C)C(=O)O)C(C)(C)[C@@H]5CC[C@]43C)[C@@H]12	> 10000 nM	420 nM	10 nM
C=C(C)[C@@H]1CC[C@]2(C(=O)NCCCCCCCCCNC(=O)[C@H](CCC(N)=O)NC(=O)OC(C)(C)C)CC[C@]3(C)[C@H](CC[C@@H]4[C@@]5(C)CC[C@H](OC(=O)CC(C)(C)C(=O)O)C(C)(C)[C@@H]5CC[C@]43C)[C@@H]12	> 10000 nM	1200 nM	20 nM
C=C(C)[C@@H]1CC[C@]2(C(=O)NCCCCCCCCC(=O)N[C@H](C(=O)OC)C(C)C)CC[C@]3(C)[C@H](CC[C@@H]4[C@@]5(C)CC[C@H](OC(=O)CC(C)(C)C(=O)O)C(C)(C)[C@@H]5CC[C@]43C)[C@@H]12	> 10000 nM	1240 nM	10 nM
C=C(C)[C@@H]1CC[C@]2(C(=O)NCCCCCCCCNC(=O)[C@@H](NC(=O)OC(C)(C)C)C(C)C)CC[C@]3(C)[C@H](CC[C@@H]4[C@@]5(C)CC[C@H](OC(=O)CC(C)(C)C(=O)O)C(C)(C)[C@@H]5CC[C@]43C)[C@@H]12	> 10000 nM	330 nM	150 nM
C=C(C)[C@@H]1CC[C@]2(C(=O)NCCCCCCCCC(=O)N[C@@H](CCC(N)=O)C(=O)OC(C)(C)C)CC[C@]3(C)[C@H](CC[C@@H]4[C@@]5(C)CC[C@H](OC(=O)CC(C)(C)C(=O)O)C(C)(C)[C@@H]5CC[C@]43C)[C@@H]12	> 10000 nM	810 nM	10 nM
C=C(C)[C@@H]1CC[C@]2(C(=O)NCCCCCCCCC(=O)NCCC#N)CC[C@]3(C)[C@H](CC[C@@H]4[C@@]5(C)CC[C@H](OC(=O)CC(C)(C)C(=O)O)C(C)(C)[C@@H]5CC[C@]43C)[C@@H]12	> 10000 nM	330 nM	150 nM
C=C(C)[C@@H]1CC[C@]2(C(=O)NCCCCCCCCCNC(=O)[C@H](CC(N)=O)NC(=O)OC(C)(C)C)CC[C@]3(C)[C@H](CC[C@@H]4[C@@]5(C)CC[C@H](OC(=O)CC(C)(C)C(=O)O)C(C)(C)[C@@H]5CC[C@]43C)[C@@H]12	8300 nM	340 nM	40 nM
C=C(C)[C@@H]1CC[C@]2(C(=O)NCCCCCCCCC(=O)N[C@H](C(=O)OC)[C@@H](C)CC)CC[C@]3(C)[C@H](CC[C@@H]4[C@@]5(C)CC[C@H](OC(=O)CC(C)(C)C(=O)O)C(C)(C)[C@@H]5CC[C@]43C)[C@@H]12	> 10000 nM	2780 nM	40 nM
